In ChEMBL document CHEMBL1130190, “Thromboxane modulating agents. 3. 1H-imidazol-1-ylalkyl- and 3-pyridinylalkyl-substituted 3-[2-[(arylsulfonyl)amino]ethyl]benzenepropanoic acid derivatives as dual thromboxane synthase inhibitor/thromboxane receptor antagonists” (J Med Chem, 1997):

Tests used:
[1] = molecular target: T1, Thromboxane A2 receptor (Rattus norvegicus) (UniProt P34978); assay: Antagonist activity against TXA2 receptor measured by inhibition of U-46,619-induced contractions of rat aorta; format: functional, tissue-based
T1 sequence (whole entry): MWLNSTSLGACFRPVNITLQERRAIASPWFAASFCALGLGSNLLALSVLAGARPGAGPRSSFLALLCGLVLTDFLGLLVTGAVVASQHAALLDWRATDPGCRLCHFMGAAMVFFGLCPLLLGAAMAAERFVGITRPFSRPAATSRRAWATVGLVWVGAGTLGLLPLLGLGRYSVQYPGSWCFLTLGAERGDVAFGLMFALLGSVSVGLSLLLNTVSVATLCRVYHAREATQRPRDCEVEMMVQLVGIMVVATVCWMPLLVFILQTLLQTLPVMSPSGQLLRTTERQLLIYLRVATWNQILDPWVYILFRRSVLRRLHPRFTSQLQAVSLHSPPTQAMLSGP
Outline: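 Spirally cut rat aortic strips held under 1 g resting tension for isometric recording in Krebs-bicarbonate at 37 °C, oxygenated, equilibrated 2 h. Primed with U46619 for 10 min, washed, and rested 1 h. Cumulative U46619 (1–100 nM) contraction curves were run before and after 15 min compound exposure (1 h for footnoted entries) at several concentrations. Antagonism was derived from the shifted curves.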

Thromboxane-A synthase = molecular target: T2, Thromboxane-A synthase (Homo sapiens, UniProt P24557); assay: Activity against human platelet microsome Thromboxane synthase
T2 sequence (P24557 whole entry): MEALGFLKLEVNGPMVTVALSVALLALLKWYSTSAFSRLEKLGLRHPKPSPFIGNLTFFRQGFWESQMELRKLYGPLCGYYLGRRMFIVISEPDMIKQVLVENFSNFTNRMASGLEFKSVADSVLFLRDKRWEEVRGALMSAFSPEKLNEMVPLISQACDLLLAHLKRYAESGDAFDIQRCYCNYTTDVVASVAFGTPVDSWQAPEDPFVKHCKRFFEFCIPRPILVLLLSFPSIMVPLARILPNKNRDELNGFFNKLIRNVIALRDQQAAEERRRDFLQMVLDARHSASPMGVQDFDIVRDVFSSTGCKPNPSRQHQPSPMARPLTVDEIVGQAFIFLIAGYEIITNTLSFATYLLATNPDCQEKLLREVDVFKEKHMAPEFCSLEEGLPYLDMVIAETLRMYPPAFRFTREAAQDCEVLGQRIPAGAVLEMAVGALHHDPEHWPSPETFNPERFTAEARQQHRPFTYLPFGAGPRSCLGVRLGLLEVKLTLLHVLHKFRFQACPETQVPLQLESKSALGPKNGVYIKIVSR

CC(c1cccnc1)c1cc(CCNS(=O)(=O)c2ccc(Cl)cc2)cc(CCC(=O)O)c1 (configuration not stated)
pA2 [1]: 10.2

O=C(O)CCc1cccc(CCNS(=O)(=O)c2ccc(Cl)cc2)c1
pA2 [1]: 8.71

CC(C)(C)CS(=O)(=O)NCCc1cc(CCC(=O)O)cc(Cc2cccnc2)c1
IC50 (Thromboxane-A synthase): 39 nM
pA2 [1]: 8.1

CN(CCc1cc(CCC(=O)O)cc(Cc2cccnc2)c1)S(=O)(=O)c1ccc(Cl)cc1
IC50 (Thromboxane-A synthase): 54 nM
pA2 [1]: 6.78

O=C(O)CCc1cc(CCCS(=O)(=O)c2ccccc2)cc(Cc2cccnc2)c1
IC50 (Thromboxane-A synthase): 27 nM
pA2 [1]: 7.8

O=C(O)COc1ccc(CCNS(=O)(=O)c2ccccc2)cc1
pA2 [1]: 7.09

O=C(O)CCc1cc(CCNS(=O)(=O)Nc2ccc(Cl)cc2)cc(Cc2cccnc2)c1
IC50 (Thromboxane-A synthase): 38 nM
pA2 [1]: 8.32

CCN(CC)S(=O)(=O)NCCc1cc(CCC(=O)O)cc(Cc2cccnc2)c1
IC50 (Thromboxane-A synthase): 29 nM
pA2 [1]: 7.43

O=C(O)CCc1cc(CCNS(=O)(=O)c2ccc(Cl)cc2)cc(Cn2ccnc2)c1
IC50 (Thromboxane-A synthase): 38 nM
pA2 [1]: 8.54

C=C(c1cccnc1)c1cc(CCNS(=O)(=O)c2ccc(Cl)cc2)cc(CCC(=O)O)c1
pA2 [1]: 10

O=C(O)CCc1cc(CCNS(=O)(=O)c2ccccc2)cc(Cc2cccnc2)c1
IC50 (Thromboxane-A synthase): 45 nM
pA2 [1]: 8.8

O=C(O)CCc1cc(CCNC(=O)c2ccccc2)cc(Cc2cccnc2)c1
IC50 (Thromboxane-A synthase): 22 nM
pA2 [1]: 7.96

CN(C)S(=O)(=O)NCCc1cc(CCC(=O)O)cc(Cc2cccnc2)c1
IC50 (Thromboxane-A synthase): 22 nM
pA2 [1]: 7.69

O=C(O)CCc1cc(CCNS(=O)(=O)c2ccc(Cl)cc2)cc(Oc2cccnc2)c1
pA2 [1]: 9.4

O=C(O)CCn1cc(Cc2cccnc2)c2cc(NS(=O)(=O)c3ccc(F)cc3)ccc21
pA2 [1]: 8.85

Cc1c(Cn2ccnc2)c2cc(CCC(=O)O)ccc2n1CCNS(=O)(=O)c1ccc(F)cc1
pA2 [1]: 8.8

O=C(O)CCc1cc(CCS(=O)(=O)c2ccccc2)cc(Cc2cccnc2)c1
IC50 (Thromboxane-A synthase): 48 nM
pA2 [1]: < 6

O=C(O)CCc1cc(CCNS(=O)(=O)c2ccccc2)cc(Cn2ccnc2)c1
IC50 (Thromboxane-A synthase): 18 nM
pA2 [1]: 7.89

Cc1ccc(S(=O)(=O)NCCc2cc(CCC(=O)O)cc(Cc3cccnc3)c2)cc1
IC50 (Thromboxane-A synthase): 37 nM
pA2 [1]: 8.98

O=C(O)CCc1cc(CCNS(=O)(=O)c2ccc(F)cc2)cc(Cc2cccnc2)c1
IC50 (Thromboxane-A synthase): 20 nM
pA2 [1]: 8.9

CCCS(=O)(=O)NCCc1cc(CCC(=O)O)cc(Cc2cccnc2)c1
IC50 (Thromboxane-A synthase): 29 nM
pA2 [1]: 7.71

O=C(O)CCc1cc(CCNS(=O)(=O)c2ccccc2)cc(Oc2cccnc2)c1
pA2 [1]: 9.06

O=C(O)CCc1cc(CCNS(=O)(=O)N2CCCC2)cc(Cc2cccnc2)c1
IC50 (Thromboxane-A synthase): 22 nM
pA2 [1]: 8

O=C(O)CCc1cc(CCNS(=O)(=O)c2ccc(Br)cc2)cc(Cc2cccnc2)c1
pA2 [1]: 9.44

CC(O)(c1cccnc1)c1cc(CCNS(=O)(=O)c2ccc(Cl)cc2)cc(CCC(=O)O)c1 (configuration not stated)
pA2 [1]: 9.07

O=C(O)CCn1cc(Cn2ccnc2)c2cc(NS(=O)(=O)c3ccc(F)cc3)ccc21
pA2 [1]: 8.2

O=C(O)CCc1cc(CCNS(=O)(=O)N2CCCCC2)cc(Cc2cccnc2)c1
IC50 (Thromboxane-A synthase): 43 nM
pA2 [1]: 7.81

O=C(O)CCc1cc(CCNS(=O)(=O)c2ccc(Cl)cc2)cc(Cc2cccnc2)c1
pA2 [1]: 9.39

Cc1c(Cc2cccnc2)c2cc(CCC(=O)O)ccc2n1CCNS(=O)(=O)c1ccc(F)cc1
pA2 [1]: 9.16

O=C(O)CCc1cc(CCNS(=O)(=O)C2CCCCC2)cc(Cc2cccnc2)c1
IC50 (Thromboxane-A synthase): 43 nM
pA2 [1]: 7.81
